In ChEMBL document CHEMBL3612025, “Synthesis and biological evaluation of novel aromatic-heterocyclic biphenyls as potent anti-leukemia agents” (Eur J Med Chem, 2015):

Key:
K562 [1] = assay: Antiproliferative activity against human K562 cells after 48 hrs by MTT assay; format: functional, cell-based; settings: K562, 48 h
Summary of the method: (§1)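 Human CML K562 line grown in RPMI-1640 with 10% FBS, penicillin G and streptomycin (100 units/ml each) at 37°C, 5% CO2. 2000 cells/well were seeded and compounds were added at four concentrations 48 h later, in triplicate. After 48 h exposure, MTT (5 mg/ml) was added for 4 h. Formazan was dissolved in DMSO and read at 490 nm. IC50 is the mean of three experiments.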

Bcr/Abl fusion protein = Bcr/Abl fusion protein (Homo sapiens, UniProt P00519); assay: Inhibition of Bcr-Abl (unknown origin) after 60 mins by luminescent kinase assay; format: protein assay
Chain of Bcr/Abl fusion protein (P00519 whole entry, the tested form may be a part): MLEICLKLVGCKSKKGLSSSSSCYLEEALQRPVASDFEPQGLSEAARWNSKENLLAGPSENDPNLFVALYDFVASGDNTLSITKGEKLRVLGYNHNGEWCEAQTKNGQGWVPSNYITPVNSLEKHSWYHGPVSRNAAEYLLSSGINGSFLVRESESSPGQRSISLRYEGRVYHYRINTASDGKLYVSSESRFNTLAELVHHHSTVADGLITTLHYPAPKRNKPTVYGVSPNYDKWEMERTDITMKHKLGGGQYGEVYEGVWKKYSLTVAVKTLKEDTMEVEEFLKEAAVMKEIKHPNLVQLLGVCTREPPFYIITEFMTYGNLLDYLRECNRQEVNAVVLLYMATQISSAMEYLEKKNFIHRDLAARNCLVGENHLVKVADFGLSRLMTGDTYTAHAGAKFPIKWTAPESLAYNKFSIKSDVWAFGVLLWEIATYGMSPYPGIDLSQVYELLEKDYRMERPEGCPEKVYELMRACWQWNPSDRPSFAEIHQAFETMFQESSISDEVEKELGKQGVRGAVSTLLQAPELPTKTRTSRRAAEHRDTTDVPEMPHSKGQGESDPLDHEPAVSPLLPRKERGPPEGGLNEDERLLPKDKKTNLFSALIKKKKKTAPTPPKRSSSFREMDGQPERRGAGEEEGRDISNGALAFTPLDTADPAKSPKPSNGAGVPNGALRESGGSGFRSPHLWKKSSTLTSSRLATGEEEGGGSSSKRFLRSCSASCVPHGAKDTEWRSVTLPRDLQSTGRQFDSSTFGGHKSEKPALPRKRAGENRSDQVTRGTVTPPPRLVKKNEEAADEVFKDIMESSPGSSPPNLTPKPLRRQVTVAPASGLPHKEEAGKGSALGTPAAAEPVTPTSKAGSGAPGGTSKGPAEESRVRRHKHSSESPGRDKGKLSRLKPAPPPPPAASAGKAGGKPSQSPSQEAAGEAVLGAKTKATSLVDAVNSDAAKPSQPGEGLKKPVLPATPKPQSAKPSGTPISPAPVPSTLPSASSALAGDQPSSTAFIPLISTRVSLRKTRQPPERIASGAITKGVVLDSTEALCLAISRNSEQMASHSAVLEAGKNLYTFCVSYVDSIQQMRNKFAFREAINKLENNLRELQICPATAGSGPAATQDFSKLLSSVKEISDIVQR
Chain of Bcr/Abl fusion protein (P11274 whole entry, further chain, the tested form may be a part): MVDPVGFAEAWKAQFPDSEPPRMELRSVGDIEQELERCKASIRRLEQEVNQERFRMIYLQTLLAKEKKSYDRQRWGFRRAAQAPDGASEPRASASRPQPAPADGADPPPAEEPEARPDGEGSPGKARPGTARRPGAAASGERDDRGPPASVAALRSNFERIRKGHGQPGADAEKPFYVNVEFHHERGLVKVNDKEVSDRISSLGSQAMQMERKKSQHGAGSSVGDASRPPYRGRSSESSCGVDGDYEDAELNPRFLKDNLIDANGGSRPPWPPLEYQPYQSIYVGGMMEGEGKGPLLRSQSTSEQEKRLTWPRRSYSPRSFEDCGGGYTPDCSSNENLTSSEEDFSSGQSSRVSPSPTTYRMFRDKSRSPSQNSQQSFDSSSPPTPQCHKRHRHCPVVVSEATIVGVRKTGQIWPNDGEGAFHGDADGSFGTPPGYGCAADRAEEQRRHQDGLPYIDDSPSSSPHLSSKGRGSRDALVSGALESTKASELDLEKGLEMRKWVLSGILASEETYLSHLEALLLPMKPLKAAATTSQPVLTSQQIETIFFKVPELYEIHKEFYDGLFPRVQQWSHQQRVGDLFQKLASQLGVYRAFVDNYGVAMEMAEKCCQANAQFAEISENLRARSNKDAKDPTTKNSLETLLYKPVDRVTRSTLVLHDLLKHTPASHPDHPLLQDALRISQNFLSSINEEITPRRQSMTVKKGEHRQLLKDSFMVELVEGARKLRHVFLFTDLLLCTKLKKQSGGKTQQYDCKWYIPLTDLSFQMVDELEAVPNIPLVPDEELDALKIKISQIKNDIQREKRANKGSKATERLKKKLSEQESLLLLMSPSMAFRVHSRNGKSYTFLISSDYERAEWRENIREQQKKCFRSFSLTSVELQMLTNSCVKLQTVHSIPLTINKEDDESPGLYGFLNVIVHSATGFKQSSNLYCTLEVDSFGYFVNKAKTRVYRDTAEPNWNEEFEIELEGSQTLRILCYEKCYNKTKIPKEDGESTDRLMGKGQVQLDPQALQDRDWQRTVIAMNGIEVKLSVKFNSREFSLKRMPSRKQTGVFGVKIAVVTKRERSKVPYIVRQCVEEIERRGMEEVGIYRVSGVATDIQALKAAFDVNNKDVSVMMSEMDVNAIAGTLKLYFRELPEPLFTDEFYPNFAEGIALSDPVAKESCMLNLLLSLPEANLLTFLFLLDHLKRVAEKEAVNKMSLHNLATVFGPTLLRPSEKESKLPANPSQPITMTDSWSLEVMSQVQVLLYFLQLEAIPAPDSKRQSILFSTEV

K562 [2] = assay: Antiproliferative activity against imatinib-resistant human K562 cells after 48 hrs by MTT assay; format: functional, cell-based; settings: K562, 48 h; summary of the method: as §1

Row | SMILES | IC50 (K562 [1]) [µM] | IC50 (Bcr/Abl fusion protein) [µM] | IC50 (K562 [2]) [µM]
1 | O=C(c1ccc(-c2ccccn2)cc1)N1CCN(C(=O)c2cccc(F)c2)CC1 | > 500 |  | 
2 | O=C(c1ccc(-c2ccccn2)cc1)N1CCN(C(=O)c2cccc(C(F)(F)F)c2)CC1 | > 500 | > 500 | 
3 | COc1cccc(C(=O)N2CCN(C(=O)c3ccc(-c4ccccn4)cc3)CC2)c1 | 12.5 | 0.066 | 57.3
4 | CC(C)(C)c1ccc(C(=O)N2CCN(C(=O)c3ccc(-c4ccccn4)cc3)CC2)cc1 | 178 | 1.16 | 
5 | CN(C)c1cccc(C(=O)N2CCN(C(=O)c3ccc(-c4ccccn4)cc3)CC2)c1 | 29.7 | 45.6 | 
6 | O=C(c1ccc(-c2cccnc2)cc1)N1CCN(C(=O)c2cccc(C(F)(F)F)c2)CC1 | 346 |  | 
7 | O=C(c1ccc(-c2cccnc2)cc1)N1CCN(C(=O)c2cccc(F)c2)CC1 | 63.4 | 0.276 | 81.6
8 | COc1cccc(C(=O)N2CCN(C(=O)c3ccc(-c4cccnc4)cc3)CC2)c1 | 140 | 60.7 | 
9 | CN(C)c1cccc(C(=O)N2CCN(C(=O)c3ccc(-c4cccnc4)cc3)CC2)c1 | > 500 |  | 
10 | Cc1ccnc(-c2ccc(C(=O)N3CCN(C(=O)c4cccc(C(F)(F)F)c4)CC3)cc2)c1 | 41.6 | 0.112 | 947
11 | Cc1ccnc(-c2ccc(C(=O)N3CCN(C(=O)c4cccc(F)c4)CC3)cc2)c1 | 74.2 | 63.3 | > 1000
12 | COc1cccc(C(=O)N2CCN(C(=O)c3ccc(-c4cc(C)ccn4)cc3)CC2)c1 | 76.1 | 0.94 | 494
13 | Cc1ccnc(-c2ccc(C(=O)N3CCN(C(=O)c4ccc(C(C)(C)C)cc4)CC3)cc2)c1 | 58.3 | > 500 | 
14 | Cc1ccnc(-c2ccc(C(=O)N3CCN(C(=O)c4cccc(N(C)C)c4)CC3)cc2)c1 | 31.4 | 19.1 | 
15 | Cc1ccc(-c2ccc(C(=O)N3CCN(C(=O)c4cccc(C(F)(F)F)c4)CC3)cc2)cn1 | 47.1 |  | 
16 | Cc1ccc(-c2ccc(C(=O)N3CCN(C(=O)c4cccc(F)c4)CC3)cc2)cn1 | 64.5 | > 500 | 
17 | COc1cccc(C(=O)N2CCN(C(=O)c3ccc(-c4ccc(C)nc4)cc3)CC2)c1 | 261 | 0.143 | 304
18 | Cc1ccc(-c2ccc(C(=O)N3CCN(C(=O)c4cccc(N(C)C)c4)CC3)cc2)cn1 | 110 | > 500 | 
19 | O=C(c1ccc(-c2cccs2)cc1)N1CCN(C(=O)c2cccc(F)c2)CC1 | 13.5 | 5.05 | 
20 | COc1cccc(C(=O)N2CCN(C(=O)c3ccc(-c4cccs4)cc3)CC2)c1 | 152 | 89.7 | 
21 | O=C(c1ccc(Br)cc1)N1CCN(C(=O)c2ccc(-c3cccs3)cc2)CC1 | 29.9 | 0.073 | 86.3
22 | CN(C)c1cccc(C(=O)N2CCN(C(=O)c3ccc(-c4cccs4)cc3)CC2)c1 | 96.7 | 0.321 | 
23 | O=C(c1ccc(-c2cccs2)cc1)N1CCN(C(=O)c2ccc(Cl)cc2Cl)CC1 | 30.5 |  | 
24 | O=C(c1ccc(-c2nccs2)cc1)N1CCN(C(=O)c2cccc(F)c2)CC1 | > 500 | 444 | 
25 | COc1cccc(C(=O)N2CCN(C(=O)c3ccc(-c4nccs4)cc3)CC2)c1 | 271 | 0.016 | 492
26 | O=C(c1ccc(Br)cc1)N1CCN(C(=O)c2ccc(-c3nccs3)cc2)CC1 | > 500 | 0.421 | 
27 | CN(C)c1cccc(C(=O)N2CCN(C(=O)c3ccc(-c4nccs4)cc3)CC2)c1 | 117 | 1.84 | 
28 | O=C(c1ccc(-c2nccs2)cc1)N1CCN(C(=O)c2ccc(Cl)cc2Cl)CC1 | > 500 | > 500 | 
29 | Cc1ccc(NC(=O)c2ccc(CN3CCN(C)CC3)cc2)cc1Nc1nccc(-c2cccnc2)n1 [IMATINIB] | 1.16 |  | 15.7
